Source: publication PMC7818638 (ACS Omega, 2021)
Converted amounts (≈) assume the structure as drawn.

Key:
[1] = system: HepG2; assay: Antiproliferative; type: cell-based; conditions: Homo sapiens, HepG2, read-out: HepG2 IC50 ± SD
Method in brief: (§1)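 Test compounds are screened by MTT assay against human hepatoblastoma HepG2 cells and murine BALB/3T3 fibroblasts, with doxorubicin as the reference drug. Dose–response curves are plotted from the results. IC50 is taken as the concentration needed to kill half the cell population. Values are the mean of three independent experiments.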

[2] = system: BALB/3T3 (murine fibroblast); assay: Cytotoxicity toward normal cell line BALB/3T3, MTT assay; type: cell-based; conditions: for toxicity on the normal cell line (BALAB/3T3): statement in words; for IC50: Mus musculus, BALB/3T3, read-out: BALAB/3T3 IC50 ± SD
Method in brief: as §1

Structure (SMILES)	IC50 [1] [µg/mL]	toxicity on the normal cell line (BALAB/3T3) [2]	IC50 [2] [µg/mL]
Cc1c(-c2cc(-c3cn(-c4ccccc4)nc3-c3nnn(-c4cccc([N+](=O)[O-])c4)c3C)c(C#N)c(N)n2)nnn1-c1ccc(Br)cc1 [Compound 7, 2-Amino-6-(1-(4-bromophenyl)-5-methyl-1H-1,2,3-triazol-4-yl)-4-(3-(5-methyl-1-(3-nitrophenyl)-1H-1,2,3-triazol-4-yl)-1-phenyl-1H-pyrazol-4-yl)nicotinonitrile]	1.08 ± 0.94 (≈ 1.54 µM)	no toxicity	
CCOC(=O)c1c(-c2ccccc2)cc(-c2nnn(-c3ccc(Br)cc3)c2C)nc1N [Compound 10, Ethyl 2-Amino-6-(1-(4-bromophenyl)-5-methyl-1H-1,2,3-triazol-4-yl)-4-phenylnicotinate]	23.2 ± 0.45 (≈ 48.6 µM)		76.72 ± 0.24 (≈ 160 µM)
CCOC(=O)c1c(-c2ccc(OC)cc2)cc(-c2nnn(-c3ccc(Br)cc3)c2C)nc1N [Compound 11, Ethyl 2-Amino-6-(1-(4-bromophenyl)-5-methyl-1H-1,2,3-triazol-4-yl)-4-(4-methoxyphenyl)nicotinate]	16.7 ± 0.83 (≈ 32.8 µM)		
CCOC(=O)c1c(-c2cn(-c3ccccc3)nc2-c2nnn(-c3ccc(Br)cc3)c2C)cc(-c2nnn(-c3ccc(Br)cc3)c2C)nc1N [Compound 13, Ethyl 2-Amino-6-(1-(4-bromophenyl)-5-methyl-1H-1,2,3-triazol-4-yl)-4-(3-(1-(4-bromophenyl)-5-methyl-1H-1,2,3-triazol-4-yl)-1-phenyl-1H-pyrazol-4-yl)nicotinate]	6.24 ± 0.71 (≈ 8 µM)		61.24 ± 0.21 (≈ 78.5 µM)
CCOC(=O)c1c(-c2cn(-c3ccccc3)nc2-c2nnn(-c3cccc([N+](=O)[O-])c3)c2C)cc(-c2nnn(-c3ccc(Br)cc3)c2C)nc1N [Compound 14, Ethyl 2-Amino-6-(1-(4-bromophenyl)-5-methyl-1H-1,2,3-triazol-4-yl)-4-(3-(5-methyl-1-(3-nitrophenyl)-1H-1,2,3-triazol-4-yl)-1-phenyl-1H-pyrazol-4-yl)nicotinate]	9.54 ± 0.05 (≈ 12.8 µM)		
CCOC(=O)c1c(-c2ccc(O)c(OC)c2)cc(-c2nnn(-c3ccc(Br)cc3)c2C)nc1N [Compound 15, Ethyl 2-Amino-6-(1-(4-bromophenyl)-5-methyl-1H-1,2,3-triazol-4-yl)-4-(4-hydroxy-3-methoxyphenyl)nicotinate]	11.3 ± 0.95 (≈ 21.6 µM)		18.3 ± 1.81 (≈ 35 µM)

Continued, in another order:

IC50 [1] [µg/mL]	Structure (SMILES)	toxicity on the normal cell line (BALAB/3T3) [2]	IC50 [2] [µg/mL]
17.2 ± 0.83 (≈ 40 µM)	Cc1c(-c2cc(-c3ccccc3)c(C#N)c(N)n2)nnn1-c1ccc(Br)cc1 [Compound 3, 2-Amino-6-(1-(4-bromophenyl)-5-methyl-1H-1,2,3-triazol-4-yl)-4-phenylnicotinonitrile]		
0.64 ± 0.14 (≈ 0.873 µM)	Cc1c(-c2cc(-c3cn(-c4ccccc4)nc3-c3nnn(-c4ccc(Br)cc4)c3C)c(C#N)c(N)n2)nnn1-c1ccc(Br)cc1 [Compound 6, 2-Amino-6-(1-(4-bromophenyl)-5-methyl-1H-1,2,3-triazol-4-yl)-4-(3-(1-(4-bromophenyl)-5-methyl-1H-1,2,3-triazol-4-yl)-1-phenyl-1H-pyrazol-4-yl)nicotinonitrile]	no toxicity	
9.65 ± 0.37 (≈ 20.2 µM)	COc1cc(-c2cc(-c3nnn(-c4ccc(Br)cc4)c3C)nc(N)c2C#N)ccc1O [Compound 8, 2-Amino-6-(1-(4-bromophenyl)-5-methyl-1H-1,2,3-triazol-4-yl)-4-(4-hydroxy-3-methoxyphenyl)nicotinonitrile]		
11.15 ± 0.01 (≈ 26.5 µM)	Cc1c(-c2cc(-c3ccco3)c(C#N)c(N)n2)nnn1-c1ccc(Br)cc1 [Compound 9, 2-Amino-6-(1-(4-bromophenyl)-5-methyl-1H-1,2,3-triazol-4-yl)-4-(furan-2-yl)nicotinonitrile]		
13.24 ± 0.12 (≈ 28.3 µM)	CCOC(=O)c1c(-c2ccco2)cc(-c2nnn(-c3ccc(Br)cc3)c2C)nc1N [Compound 16, Ethyl 2-Amino-6-(1-(4-bromophenyl)-5-methyl-1H-1,2,3-triazol-4-yl)-4-(furan-2-yl)nicotinate]		
3.56 ± 0.46 (≈ 6.55 µM)	COc1cccc2c1C(=O)c1c(O)c3c(c(O)c1C2=O)C[C@@](O)(C(=O)CO)C[C@@H]3O[C@H]1C[C@H](N)[C@H](O)[C@H](C)O1 [doxorubicin, reference compound]		
